Data reported in ChEMBL document CHEMBL1154674, “Synthesis and evaluation of three 18F-labeled aminophenylbenzothiazoles as amyloid imaging agents” (J Med Chem, 2009).

What was measured:
Assay type in all cases: ADME, organism-based, Macaca mulatta
[1] = Drug level in normal rhesus monkey white matter assessed as standard uptake value at 96.3 MBq, iv after 3.5 mins by microPET; details: in vivo
[2] = Drug level in normal rhesus monkey parietal cortex assessed as standard uptake value at 96.3 MBq, iv after 2.5 mins by microPET; details: in vivo
[3] = Drug level in normal rhesus monkey frontal cortex assessed as standard uptake value at 96.3 MBq, iv after 57.5 mins by microPET; details: in vivo
[4] = Drug level in normal rhesus monkey thalamus assessed as standard uptake value at 96.3 MBq, iv after 42.5 mins by microPET; details: in vivo
[5] = Drug level in normal rhesus monkey white matter assessed as standard uptake value at 96.3 MBq, iv after 8 mins by microPET; details: in vivo
[6] = Drug level in normal rhesus monkey cerebellum assessed as standard uptake value at 96.3 MBq, iv after 6 mins by microPET; details: in vivo, 0.1 h
Procedure, shortened: (§1)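 Single normal rhesus monkey; each tracer given iv via the vena saphena, with 1 day between tracer injections. Dynamic μPET ran 180 min (5×60 s, 5×120 s, 9×300 s, 12×600 s). Images were reconstructed by filtered back projection with a RAMP filter. Regional time-activity curves were expressed as SUV.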

[7] = Drug level in normal rhesus monkey cerebellum assessed as standard uptake value at 96.3 MBq, iv after 47.5 mins by microPET; details: in vivo
Procedure, shortened: (§2)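 One normal rhesus monkey, each tracer given iv via the vena saphena (81.2, 96.3 or 109.4 MBq), with 1 day between tracer injections. Dynamic brain μPET over 180 min used frames of 5 × 60 s, 5 × 120 s, 9 × 300 s and 12 × 600 s. Images were reconstructed by filtered back projection with a RAMP filter. Regional time-activity curves were expressed as SUV.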

[8] = Drug level in normal rhesus monkey parietal cortex assessed as standard uptake value at 96.3 MBq, iv after 37.5 mins by microPET; details: in vivo, 0.625 h
[9] = Drug level in normal rhesus monkey pons assessed as standard uptake value at 96.3 MBq, iv after 22.5 mins by microPET; details: in vivo, 0.375 h
[10] = Drug level in normal rhesus monkey white matter assessed as standard uptake value at 81.2 MBq, iv after 155 mins by microPET; details: in vivo
[11] = Drug level in normal rhesus monkey thalamus assessed as standard uptake value at 81.2 MBq, iv after 115 mins by microPET; details: in vivo
[12] = Drug level in normal rhesus monkey parietal cortex assessed as standard uptake value at 81.2 MBq, iv after 14 mins by microPET; details: in vivo
[13] = Drug level in normal rhesus monkey pons assessed as standard uptake value at 81.2 MBq, iv after 32.5 mins by microPET; details: in vivo
[14] = Drug level in normal rhesus monkey frontal cortex assessed as standard uptake value at 81.2 MBq, iv after 105 mins by microPET; details: in vivo, 1.75 h; procedure, shortened: as §1
[15] = Drug level in normal rhesus monkey cerebellum assessed as standard uptake value at 81.2 MBq, iv after 10 mins by microPET; details: in vivo; procedure, shortened: as §2
[16] = Drug level in normal rhesus monkey pons assessed as standard uptake value at 81.2 MBq, iv after 12 mins by microPET; details: in vivo, 0.2 h
[17] = Drug level in normal rhesus monkey pons assessed as standard uptake value at 81.2 MBq, iv after 165 mins by microPET; details: in vivo, 2.75 h
[18] = Drug level in normal rhesus monkey cerebellum assessed as standard uptake value at 81.2 MBq, iv after 22.5 mins by microPET; details: in vivo, 0.375 h; procedure, shortened: as §2
[19] = Drug level in normal rhesus monkey cerebellum assessed as standard uptake value at 81.2 MBq, iv after 57.5 mins by microPET; details: in vivo; procedure, shortened: as §2
[20] = Drug level in normal rhesus monkey thalamus assessed as standard uptake value at 81.2 MBq, iv after 27.5 mins by microPET; details: in vivo
[21] = Drug level in normal rhesus monkey pons assessed as standard uptake value at 152.9 MBq, iv after 75 mins by microPET; details: in vivo, 1.25 h
[22] = Drug level in normal rhesus monkey parietal cortex assessed as standard uptake value at 152.9 MBq, iv after 47.5 mins by microPET; details: in vivo
[23] = Drug level in normal rhesus monkey thalamus assessed as standard uptake value at 152.9 MBq, iv after 47.5 mins by microPET; details: in vivo
[24] = Drug level in normal rhesus monkey thalamus assessed as standard uptake value at 152.9 MBq, iv after 1.5 mins by microPET; details: in vivo, 0.025 h
[25] = Drug level in normal rhesus monkey thalamus assessed as standard uptake value at 152.9 MBq, iv after 4.5 mins by microPET; details: in vivo, 0.075 h
[26] = Drug level in normal rhesus monkey thalamus assessed as standard uptake value at 152.9 MBq, iv after 85 mins by microPET; details: in vivo
[27] = Drug level in normal rhesus monkey pons assessed as standard uptake value at 152.9 MBq, iv after 85 mins by microPET; details: in vivo
[28] = Drug level in normal rhesus monkey cerebellum assessed as standard uptake value at 152.9 MBq, iv after 27.5 mins by microPET; details: in vivo
Procedure, shortened: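 Single normal rhesus monkey; tracer given iv via the vena saphena, 1 day apart from the other tracer injections. Dynamic μPET ran 90 min (5×60 s, 5×120 s, 9×300 s, 3×600 s). Images were reconstructed by filtered back projection with a RAMP filter. Regional time-activity curves were expressed as SUV.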

[29] = Drug level in normal rhesus monkey pons assessed as standard uptake value at 152.9 MBq, iv after 32.5 mins by microPET; details: in vivo
[30] = Drug level in normal rhesus monkey thalamus assessed as standard uptake value at 109.4 MBq, iv after 0.875 mins by microPET; details: in vivo, 52 s
[31] = Drug level in normal rhesus monkey pons assessed as standard uptake value at 109.4 MBq, iv after 6.5 mins by microPET; details: in vivo
[32] = Drug level in normal rhesus monkey thalamus assessed as standard uptake value at 109.4 MBq, iv after 9.5 mins by microPET; details: in vivo
[33] = Drug level in normal rhesus monkey frontal cortex assessed as standard uptake value at 109.4 MBq, iv after 6.5 mins by microPET; details: in vivo
[34] = Drug level in normal rhesus monkey pons assessed as standard uptake value at 109.4 MBq, iv after 0.375 mins by microPET; details: in vivo, 22 s
[35] = Drug level in normal rhesus monkey pons assessed as standard uptake value at 109.4 MBq, iv after 0.875 mins by microPET; details: in vivo, 52 s
[36] = Drug level in normal rhesus monkey parietal cortex assessed as standard uptake value at 109.4 MBq, iv after 27.5 mins by microPET; details: in vivo
[37] = Drug level in normal rhesus monkey parietal cortex assessed as standard uptake value at 109.4 MBq, iv after 22.5 mins by microPET; details: in vivo, 0.375 h
[38] = Drug level in normal rhesus monkey white matter assessed as standard uptake value at 109.4 MBq, iv after 87 mins by microPET; details: in vivo, 1.45 h

Structure (SMILES): CN(C)c1ccc2nc(-c3ccc([18F])cc3)sc2c1
- SUV [1]: 1.15
- SUV [2]: 2
- SUV [3]: 2.01
- SUV [4]: 2.46
- SUV [5]: 1.16
- SUV [6]: 1.72
- SUV [7]: 1.23
- SUV [8]: 1.84
- SUV [9]: 1.78

Structure (SMILES): CNc1ccc2nc(-c3ccc([18F])cc3)sc2c1
- SUV [10]: 4.236
- SUV [11]: 5.209
- SUV [12]: 4.798
- SUV [13]: 5.714
- SUV [14]: 4.68
- SUV [15]: 3.021
- SUV [16]: 5.701
- SUV [17]: 4.946
- SUV [18]: 2.518
- SUV [19]: 2.522
- SUV [20]: 5.4

Structure (SMILES): [11CH3]Nc1ccc(-c2nc3ccc(O)cc3s2)cc1 [PITTSBURGH COMPOUND B]
- SUV [21]: 0.834
- SUV [22]: 0.862
- SUV [23]: 1.161
- SUV [24]: 0.487
- SUV [25]: 2.075
- SUV [26]: 0.672
- SUV [27]: 0.718
- SUV [28]: 1.258
- SUV [29]: 1.365

Structure (SMILES): Nc1ccc2nc(-c3ccc([18F])cc3)sc2c1
- SUV [30]: 2.43
- SUV [31]: 4.08
- SUV [32]: 5.36
- SUV [33]: 5.35
- SUV [34]: 0.4
- SUV [35]: 1.85
- SUV [36]: 4.84
- SUV [37]: 4.93
- SUV [38]: 3.65
